Results as given in article PMC7993281 (Clinical and Translational Science, 2020).

Experiments:
[1] = MAD study tolerability/safety; type: in vivo, human
Summary of the method: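 Healthy men and women aged 18–55 years, BMI 18–30 kg/m2, 8 active and 2 placebo per cohort. Oral 30–1,000 mg b.i.d. for 7 days with staggered dosing. Subjects were confined until 72 h after the last dose, with follow-up at 29–34 days. AEs, vital signs, ECG, physical examination and clinical laboratory tests were recorded and summarised descriptively.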

[2] = cited from earlier work
[3] = test system: globotriaosylceramide (Gb3) plasma concentration; assay: MAD study pharmacodynamics: plasma Gb3; type: in vivo, human; conditions: after last dose
[4] = test system: lactosylceramide (LacCer) plasma concentration; assay: MAD study pharmacodynamics: plasma LacCer; type: in vivo, human; conditions: 72 hours after the last dose
Summary of the method: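 Healthy men and women (1:1), 8 active and 2 placebo per cohort. Oral 30, 100, 300 or 1,000 mg b.i.d. for 7 days. Morning dose after a 10-hour fast, evening dose 2 hours after dinner. Plasma sampled on Days 1, 2, 4 and 7 and at 24, 48 and 72 h after the last dose. Validated LC-MS/MS. Percent change from Day 1 predose.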

[5] = test system: non‐lysosomal glucosylceramidase (GBA2) vs glucosylceramide synthase (GCS); assay: Relative inhibitory potency on GBA2 versus GCS; type: biochemical
[6] = Multiple-ascending dose; type: in vivo, human; conditions: for Tmax: median (range); for CL renal: urine and plasma
Summary of the method: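 Oral 30, 100, 300 or 1,000 mg b.i.d. for 7 days in healthy men and women, n = 8 active per dose. Plasma sampled for 12 h on Day 1, at trough on Days 2–6, and up to 72 h after the last dose. Urine collected predose Day 1 and 0–12 h on Day 7. Validated LC-MS/MS. Noncompartmental analysis gave AUCτ, accumulation index and CLR.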

[7] = Cardiodynamic and exposure-response analysis of QT interval; type: in vivo, human
[8] = Day 7, 30 mg b.i.d., geometric mean (95% CI)
[9] = Day 7, 100 mg b.i.d., geometric mean (95% CI)
[10] = Day 7, 300 mg b.i.d., geometric mean (95% CI)
[11] = Day 7, 1,000 mg b.i.d., geometric mean (95% CI)
[12] = both, human, plasma, oral, 30 mg
[13] = both, human, plasma, oral, 100 mg
[14] = both, human, plasma, oral, 300 mg
[15] = both, human, plasma, oral, 1000 mg b.i.d.

CCCCCN1C[C@H](O)[C@@H](O)[C@H](O)[C@@H]1CO [sinbaglustat, (2S,3R,4R,5S)‐2‐(hydroxymethyl)‐1‐pentylpiperidine‐3,4,5‐triol]
Headache (subjects) ([1]; MAD 1,000 mg b.i.d. (n = 8)): 4 | Muscle twitching (subjects) ([1]; MAD 1,000 mg b.i.d. (n = 8)): 1 | Nausea (subjects) ([1]; MAD 1,000 mg b.i.d. (n = 8)): 3 | Palpitations (subjects) ([1]; MAD 1,000 mg b.i.d. (n = 8)): 1 | Vomiting (subjects) ([1]; MAD 1,000 mg b.i.d. (n = 8)): 2 | female subjects reporting headache (of 4) ([1]; MAD 1,000 mg b.i.d., female subjects): 4 | subjects reporting AEs (of 32 treated) ([1]; MAD, all doses): 19 | subjects reporting dizziness (of 32) ([1]; MAD, all doses): 10 | subjects reporting headache (of 32) ([1]; MAD, all doses): 8 | subjects reporting AEs ([1]; MAD, all doses, 32 subjects): 59% | total AEs reported ([1]; MAD, all doses, 32 subjects): 66 | blood‐brain barrier crossing [2]: crosses the blood‐brain barrier | Gb3 mean percentage change from baseline after treatment stop [3]: remained stable for 3 days after treatment stop | LacCer percentage change from baseline ([4]; 30 mg b.i.d.): –8% | LacCer percentage change from baseline ([4]; 1,000 mg b.i.d.): –33% | potency in inhibiting GBA2 relative to GCS [5]: 50 fold | AI, accumulation index [6, 8]: 1.085 (0.993, 1.185) | UPE, percentage of dose excreted unchanged in urine [6, 8]: 55.12 (52.08, 58.34) % | AI, accumulation index [6, 9]: 1.037 (0.930, 1.156) | UPE, percentage of dose excreted unchanged in urine [6, 9]: 53.55 (44.68, 64.19) % | AI, accumulation index [6, 10]: 1.101 (1.012, 1.198) | UPE, percentage of dose excreted unchanged in urine [6, 10]: 48.35 (40.84, 57.24) % | AI, accumulation index [6, 11]: 1.001 (0.942, 1.064) | UPE, percentage of dose excreted unchanged in urine [6, 11]: 45.54 (41.54, 49.92) % | increased exposure (Cmax and AUCτ) in female compared to male subjects ([6]; all dose groups combined, steady‐state): around 30% | time to steady‐state concentrations ([6]; b.i.d. dosing): ≤ 2 days | accumulation after multiple doses ([6]; b.i.d. for 7 days): did not accumulate | AUC [6, 12]: 1310 ng·h/mL | AUC(0-t) [6, 12]: 1200 ng·h/mL | Cmax ([6]; both, human, plasma, oral, 30 mg, Cmax, Day 7, 30 mg b.i.d., geometric mean (95% CI)): 413 ng/mL | Tmax ([6]; both, human, plasma, oral, 30 mg, Day 1, 30 mg b.i.d.): 0.9 h | Tmax ([6]; both, human, plasma, oral, 30 mg, Day 7, 30 mg b.i.d.): 0.9 h | AUC [6, 13]: 4650 ng·h/mL | AUC(0-t) [6, 13]: 4480 ng·h/mL | Cmax ([6]; both, human, plasma, oral, 100 mg, Cmax, Day 1, 100 mg b.i.d., geometric mean (95% CI)): 1340 ng/mL | Cmax ([6]; both, human, plasma, oral, 100 mg, Cmax, Day 7, 100 mg b.i.d., geometric mean (95% CI)): 1270 ng/mL | Tmax ([6]; both, human, plasma, oral, 100 mg, Day 1, 100 mg b.i.d.): 0.9 h | Tmax ([6]; both, human, plasma, oral, 100 mg, Day 7, 100 mg b.i.d.): 1.3 h | AUC [6, 14]: 16800 ng·h/mL | AUC(0-t) [6, 14]: 15200 ng·h/mL | Cmax ([6]; both, human, plasma, oral, 300 mg, Cmax, Day 1, 300 mg b.i.d., geometric mean (95% CI)): 3760 ng/mL | Cmax ([6]; both, human, plasma, oral, 300 mg, Cmax, Day 7, 300 mg b.i.d., geometric mean (95% CI)): 3990 ng/mL | Tmax ([6]; both, human, plasma, oral, 300 mg, Day 1, 300 mg b.i.d.): 1.4 h | Tmax ([6]; both, human, plasma, oral, 300 mg, Day 7, 300 mg b.i.d.): 0.9 h | AUC [6, 15]: 51200 ng·h/mL | AUC(0-t) [6, 15]: 51200 ng·h/mL | half-life [6, 15]: 14.7 h | Cmax ([6]; both, human, plasma, oral, 1000 mg b.i.d., Cmax, Day 1, 1,000 mg b.i.d., geometric mean (95% CI)): 10600 ng/mL | Cmax ([6]; both, human, plasma, oral, 1000 mg b.i.d., Cmax, Day 7, 1,000 mg b.i.d., geometric mean (95% CI)): 10400 ng/mL | Tmax ([6]; both, human, plasma, oral, 1000 mg b.i.d., Day 1, 1,000 mg b.i.d.): 1.45 h | Tmax ([6]; both, human, plasma, oral, 1000 mg b.i.d., Day 7, 1,000 mg b.i.d.): 2 h | CL renal ([6]; both, human, oral, 30 mg): 211 mL/min | CL renal ([6]; both, human, oral, 100 mg): 192 mL/min | CL renal ([6]; both, human, oral, 300 mg): 144 mL/min | CL renal ([6]; both, human, oral, 1000 mg b.i.d.): 148 mL/min | dose excreted unchanged in urine ([6]; doses ranging from 30 to 1,000 mg b.i.d.): ~ 50% | Cmax ([6]; female, human, plasma, oral, 1000 mg b.i.d., geometric mean Cmax in women, female subjects, 1,000 mg b.i.d. cohort, day 7): 12000 ng/mL | effect on QTcF, HR, PR, and QRS intervals ([7]; change‐from‐baseline and placebo‐adjusted change‐from‐baseline): no clinically relevant effect | slope of concentration–ΔΔQTcF relationship ([7]; linear mixed‐effects model, 90% CI −0.00008 to 0.00056, statistically nonsignificant): 0.0002 ms per ng/mL | treatment effect‐specific intercept ([7]; linear mixed‐effects model, nonstatistically significant): -2.7 ms
